Test results taken from publication PMC11966317 (ACS Omega, 2025).

Columns and labels:
CHO-hPD-L1 tumors = test: Tumor volume and body weight during treatment; format: in vivo, NOD/SCID mice; conditions: 10 mg/kg every 3 days, five doses, monitored every 3 days
Method in brief: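 Mice bearing CHO-hPD-L1 tumours were randomised to PBS or the anti-PD-L1 antibody (n = 3 each). Either was given at 10 mg/kg via the tail vein every 3 days, five doses over a 14-day cycle. Tumour volume and body weight were recorded. Endpoint was tumour volume >1500 mm3 or maximum diameter >20 mm.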

[1] = test system: heart, liver, spleen, lungs, and kidneys; test: HE staining of major organs after treatment; format: in vivo, NOD/SCID mice; conditions: kidneys after 10 mg/kg every 3 days, five doses

Atezolizumab: anti-PD-L1 monoclonal antibody
body weight versus PBS group (CHO-hPD-L1 tumors): no notable differences in body weight
histopathology of major organs (HE staining) [1]: No histopathological abnormalities
